Laboratory results: ChEMBL document CHEMBL4406821, “Novel dual inhibitors targeting CDK4 and VEGFR2 synergistically suppressed cancer progression and angiogenesis” (Eur J Med Chem, 2019)
Activity calls are given as the source filed them. The rule behind the calls is not given here.

Legend:
SiHa = assay: Antitumor activity against human SiHa cells xenografted in NOD/SCID BALB/c mouse assessed as reduction in Ki67 expression at 40 mg/kg, po measured after 21 days by hematoxylin and eosin staining based immunohistochemistry; format: functional, organism-based
How it was run: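 Female NOD/SCID Balb/c mice, 6–8 weeks old, received 2×10^6 SiHa cells subcutaneously in the right flank. Once tumors reached 100 mm³, mice were randomized, 5 per group, and gavaged once daily for 21 days. Formalin-fixed, paraffin-embedded tumor sections were stained with Ki67 or CD31 antibody (1:100, 4 °C overnight), then biotin secondary and ABC-peroxidase/DAB, with hematoxylin counterstain.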

[1] = target: Myosin light chain kinase, smooth muscle (Homo sapiens) (UniProt Q15746); assay: Inhibition of recombinant human MLCK (1425 to 1771 residues) at 1 uM using KKLNRTLSFAEPG as substrate incubated for 40 mins in presence of [gamma-33P]-ATP by scintillation counting method relative to control
[2] = target: Calcium/calmodulin-dependent protein kinase type 1B (Homo sapiens) (UniProt Q6P2M8); assay: Inhibition of recombinant full length human CAMKIbeta at 1 uM using KKLRRTLSFAEP as substrate incubated for 40 mins in presence of [gamma-33P]-ATP by scintillation counting method relative to control
How it was run: (§1)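 Kinase panel profiling at 1 μM performed by Eurofins KinaseProfiler; percent inhibition reported as mean of two independent experiments.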

[3] = Toxicity in NOD/SCID BALB/c mouse xenografted with human SiHa cells assessed as effect on blood parameter by measuring PDW at 40 mg/kg, po administered once two days for 4 times by hematology analyzer; format: organism-based; conditions: in vivo
[4] = Toxicity in NOD/SCID BALB/c mouse xenografted with human SiHa cells assessed as toxic effects in heart at 40 mg/kg, po administered for 48 hrs by hematoxylin and eosin staining method; format: organism-based; conditions: in vivo
[5] = Volume of distribution in Sprague-Dawley rat at 10 mg/kg, po by HPLC-MS analysis; format: ADME, organism-based; conditions: in vivo
[6] = Toxicity in NOD/SCID BALB/c mouse xenografted with human SiHa cells assessed as effect on blood parameter by measuring platelet content at 40 mg/kg, po administered once two days for 4 times by hematology analyzer; format: organism-based; conditions: in vivo
[7] = AUMC (0 to t) in Sprague-Dawley rat at 10 mg/kg at 10 mg/kg, po by HPLC-MS analysis; format: ADME, organism-based; conditions: in vivo
How it was run: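 Rats fitted with jugular vein catheters for serial blood sampling. Compound dissolved in saline with 5% (v/v) DMSO and given as a single 10 mg/kg dose iv or po after an overnight fast, n = 5 per group. Plasma isolated at once and measured by HPLC with tandem MS detection. Parameters derived by noncompartmental fitting.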

MDA-MB-231 [8] = assay: Induction of cell cycle arrest in human MDA-MB-231 cells assessed as decrease in accumulation in S phase at 20 to 40 nM incubated for 36 hrs by propidium iodide staining based flow cytometry; format: functional
How it was run: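 Cells were treated with graded concentrations for 36 h, then fixed overnight in 70% ice-cold ethanol at 4°C and resuspended in PBS. Staining used 50 µg/ml PI plus 5 µg/ml RNase at 37°C for 30 min. DNA content was analysed by FACS to give G0/G1, S and G2/M fractions.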

[9] = target: Ribosomal protein S6 kinase alpha-5 (Homo sapiens) (UniProt O75582); assay: Inhibition of recombinant human MSK1 (2 to end residues) at 1 uM using GRPRTSSFAEGKK as substrate incubated for 40 mins in presence of [gamma-33P]-ATP by scintillation counting method relative to control
HeLa = assay: Induction of apoptosis in human HeLa cells assessed as increase in early apoptotic cells at 20 to 40 nM incubated for 48 hrs by annexin V FITC and propidium iodide staining based flow cytometry; format: functional, cell-based
How it was run: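 Cells were treated for 48 h, stained with FITC Annexin V and PI, and analyzed by flow cytometry to count early and late apoptotic cells.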

[10] = target: Calcium/calmodulin-dependent protein kinase type 1D (Homo sapiens) (UniProt Q8IU85); assay: Inhibition of recombinant full length human CAMKIdelta at 1 uM using calmodulin as substrate incubated for 40 mins in presence of [gamma-33P]-ATP by scintillation counting method relative to control; how it was run: as §1
[11] = target: cGMP-dependent protein kinase 1 (Homo sapiens) (UniProt Q13976); assay: Inhibition of recombinant human full length PKG1beta at 1 uM using RRRLSFAEPG as substrate incubated for 40 mins in presence of [gamma-33P]-ATP by scintillation counting method relative to control
[12] = target: Serine/threonine-protein kinase PLK3 (Homo sapiens) (UniProt Q9H4B4); assay: Inhibition of recombinant human PLK3 (19 to 301 residues) at 1 uM using casein as substrate incubated for 40 mins in presence of [gamma-33P]-ATP by scintillation counting method relative to control
[13] = target: Protein kinase C beta type (Homo sapiens) (UniProt P05771); assay: Inhibition of recombinant human PKCbeta2 (2 to end residues) at 1 uM using histone H1 as substrate incubated for 40 mins in presence of [gamma-33P]-ATP by scintillation counting method relative to control
[14] = target: Aurora kinase A (Homo sapiens) (UniProt O14965); assay: Inhibition of recombinant full length human Aurora A at 1 uM using LRRASLG as substrate incubated for 40 mins in presence of [gamma-33P]-ATP by scintillation counting method relative to control; how it was run: as §1
MDA-MB-231 [15] = assay: Induction of apoptosis in human MDA-MB-231 cells assessed as decrease in Bcl2 expression at 20 to 40 nM incubated for 48 hrs by Western blot analysis; format: functional, cell-based
How it was run: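 Cells were treated for 48 h, washed three times with PBS, and lysed in RIPA buffer. Immunoblots used anti-Rb, anti-phospho-Rb, anti-Ki67 and anti-Bcl-2 (each 1:1000), with β-actin as loading control.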

Chain of Ribosomal protein S6 kinase alpha-5 (Homo sapiens) (O75582 whole entry, looked up): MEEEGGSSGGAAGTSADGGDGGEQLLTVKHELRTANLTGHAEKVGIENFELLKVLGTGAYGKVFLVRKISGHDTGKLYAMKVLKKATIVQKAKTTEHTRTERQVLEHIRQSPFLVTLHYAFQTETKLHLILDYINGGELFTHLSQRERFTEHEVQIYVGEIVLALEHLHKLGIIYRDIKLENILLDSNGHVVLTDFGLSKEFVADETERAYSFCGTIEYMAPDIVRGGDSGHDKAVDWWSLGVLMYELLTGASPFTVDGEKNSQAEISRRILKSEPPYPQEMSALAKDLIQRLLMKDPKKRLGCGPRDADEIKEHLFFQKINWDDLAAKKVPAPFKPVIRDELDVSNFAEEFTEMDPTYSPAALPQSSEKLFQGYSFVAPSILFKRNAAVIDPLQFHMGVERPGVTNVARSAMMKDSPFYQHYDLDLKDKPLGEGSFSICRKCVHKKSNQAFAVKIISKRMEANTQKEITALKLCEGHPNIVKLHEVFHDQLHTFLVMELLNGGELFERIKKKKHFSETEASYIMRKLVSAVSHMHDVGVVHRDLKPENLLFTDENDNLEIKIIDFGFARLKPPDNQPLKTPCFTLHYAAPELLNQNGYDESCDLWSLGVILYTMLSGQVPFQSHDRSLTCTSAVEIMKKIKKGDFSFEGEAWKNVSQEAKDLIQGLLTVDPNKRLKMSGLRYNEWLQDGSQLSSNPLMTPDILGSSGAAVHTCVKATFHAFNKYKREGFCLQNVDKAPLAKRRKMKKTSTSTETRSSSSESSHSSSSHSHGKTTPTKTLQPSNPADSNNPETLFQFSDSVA
Chain of Calcium/calmodulin-dependent protein kinase type 1B (Homo sapiens) (Q6P2M8 whole entry): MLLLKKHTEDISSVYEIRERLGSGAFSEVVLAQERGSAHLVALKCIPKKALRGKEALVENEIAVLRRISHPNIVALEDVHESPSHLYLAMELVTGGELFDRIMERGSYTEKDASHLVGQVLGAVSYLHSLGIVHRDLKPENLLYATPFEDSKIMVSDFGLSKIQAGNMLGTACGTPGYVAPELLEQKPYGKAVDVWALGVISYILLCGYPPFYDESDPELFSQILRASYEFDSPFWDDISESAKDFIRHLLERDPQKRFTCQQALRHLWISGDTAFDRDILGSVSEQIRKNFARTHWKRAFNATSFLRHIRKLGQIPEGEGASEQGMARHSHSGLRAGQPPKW
Chain of Aurora kinase A (Homo sapiens) (O14965 whole entry): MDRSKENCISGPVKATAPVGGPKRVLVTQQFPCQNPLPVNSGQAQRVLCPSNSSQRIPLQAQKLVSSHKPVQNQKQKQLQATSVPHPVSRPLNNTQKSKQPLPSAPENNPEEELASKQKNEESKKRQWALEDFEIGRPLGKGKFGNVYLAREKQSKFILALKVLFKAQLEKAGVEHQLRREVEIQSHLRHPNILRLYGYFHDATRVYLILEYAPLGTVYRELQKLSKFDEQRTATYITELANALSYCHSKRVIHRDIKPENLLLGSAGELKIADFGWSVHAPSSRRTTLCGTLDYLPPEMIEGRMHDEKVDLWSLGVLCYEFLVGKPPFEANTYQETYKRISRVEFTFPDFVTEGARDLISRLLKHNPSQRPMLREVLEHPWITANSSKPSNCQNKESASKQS
Chain of cGMP-dependent protein kinase 1 (Homo sapiens) (Q13976 whole entry, the tested form may be a part): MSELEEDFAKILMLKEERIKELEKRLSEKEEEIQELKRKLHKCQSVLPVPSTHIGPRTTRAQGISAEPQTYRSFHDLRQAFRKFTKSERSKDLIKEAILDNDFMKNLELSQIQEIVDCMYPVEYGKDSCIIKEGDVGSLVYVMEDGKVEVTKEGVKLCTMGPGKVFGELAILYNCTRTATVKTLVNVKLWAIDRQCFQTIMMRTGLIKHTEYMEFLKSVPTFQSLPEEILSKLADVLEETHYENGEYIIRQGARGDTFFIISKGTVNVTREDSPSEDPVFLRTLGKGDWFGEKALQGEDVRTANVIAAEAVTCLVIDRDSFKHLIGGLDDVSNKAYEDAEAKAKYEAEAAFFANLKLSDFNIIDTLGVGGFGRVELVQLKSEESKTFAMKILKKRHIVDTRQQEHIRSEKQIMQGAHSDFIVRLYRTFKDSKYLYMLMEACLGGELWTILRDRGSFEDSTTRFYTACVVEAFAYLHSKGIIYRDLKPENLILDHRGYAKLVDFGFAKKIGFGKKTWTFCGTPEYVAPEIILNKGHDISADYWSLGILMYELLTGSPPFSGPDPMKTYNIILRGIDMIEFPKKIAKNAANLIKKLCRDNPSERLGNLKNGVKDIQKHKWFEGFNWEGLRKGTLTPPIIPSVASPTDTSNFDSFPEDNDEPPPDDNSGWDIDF
Chain of Protein kinase C beta type (Homo sapiens) (P05771 2-671 limits assumed): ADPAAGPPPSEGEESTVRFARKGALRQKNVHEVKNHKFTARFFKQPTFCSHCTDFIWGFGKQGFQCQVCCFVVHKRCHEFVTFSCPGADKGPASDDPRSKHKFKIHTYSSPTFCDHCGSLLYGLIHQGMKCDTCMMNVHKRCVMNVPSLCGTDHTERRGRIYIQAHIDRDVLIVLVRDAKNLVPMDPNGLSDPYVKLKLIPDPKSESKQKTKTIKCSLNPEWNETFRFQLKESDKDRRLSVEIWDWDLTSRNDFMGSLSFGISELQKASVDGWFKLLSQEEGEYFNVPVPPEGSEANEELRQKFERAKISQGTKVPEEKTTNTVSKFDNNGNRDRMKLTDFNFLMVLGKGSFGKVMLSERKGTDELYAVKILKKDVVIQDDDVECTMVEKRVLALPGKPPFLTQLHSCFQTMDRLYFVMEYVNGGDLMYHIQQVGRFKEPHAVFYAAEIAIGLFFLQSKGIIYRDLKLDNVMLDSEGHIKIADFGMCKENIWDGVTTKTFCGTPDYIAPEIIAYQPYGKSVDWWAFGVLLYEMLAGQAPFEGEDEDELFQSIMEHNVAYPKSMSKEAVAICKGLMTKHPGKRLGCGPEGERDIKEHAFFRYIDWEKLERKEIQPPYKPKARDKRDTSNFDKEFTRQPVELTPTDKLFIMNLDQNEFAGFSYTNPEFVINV
Chain of Myosin light chain kinase, smooth muscle (Homo sapiens) (Q15746 whole entry, the tested form may be a part): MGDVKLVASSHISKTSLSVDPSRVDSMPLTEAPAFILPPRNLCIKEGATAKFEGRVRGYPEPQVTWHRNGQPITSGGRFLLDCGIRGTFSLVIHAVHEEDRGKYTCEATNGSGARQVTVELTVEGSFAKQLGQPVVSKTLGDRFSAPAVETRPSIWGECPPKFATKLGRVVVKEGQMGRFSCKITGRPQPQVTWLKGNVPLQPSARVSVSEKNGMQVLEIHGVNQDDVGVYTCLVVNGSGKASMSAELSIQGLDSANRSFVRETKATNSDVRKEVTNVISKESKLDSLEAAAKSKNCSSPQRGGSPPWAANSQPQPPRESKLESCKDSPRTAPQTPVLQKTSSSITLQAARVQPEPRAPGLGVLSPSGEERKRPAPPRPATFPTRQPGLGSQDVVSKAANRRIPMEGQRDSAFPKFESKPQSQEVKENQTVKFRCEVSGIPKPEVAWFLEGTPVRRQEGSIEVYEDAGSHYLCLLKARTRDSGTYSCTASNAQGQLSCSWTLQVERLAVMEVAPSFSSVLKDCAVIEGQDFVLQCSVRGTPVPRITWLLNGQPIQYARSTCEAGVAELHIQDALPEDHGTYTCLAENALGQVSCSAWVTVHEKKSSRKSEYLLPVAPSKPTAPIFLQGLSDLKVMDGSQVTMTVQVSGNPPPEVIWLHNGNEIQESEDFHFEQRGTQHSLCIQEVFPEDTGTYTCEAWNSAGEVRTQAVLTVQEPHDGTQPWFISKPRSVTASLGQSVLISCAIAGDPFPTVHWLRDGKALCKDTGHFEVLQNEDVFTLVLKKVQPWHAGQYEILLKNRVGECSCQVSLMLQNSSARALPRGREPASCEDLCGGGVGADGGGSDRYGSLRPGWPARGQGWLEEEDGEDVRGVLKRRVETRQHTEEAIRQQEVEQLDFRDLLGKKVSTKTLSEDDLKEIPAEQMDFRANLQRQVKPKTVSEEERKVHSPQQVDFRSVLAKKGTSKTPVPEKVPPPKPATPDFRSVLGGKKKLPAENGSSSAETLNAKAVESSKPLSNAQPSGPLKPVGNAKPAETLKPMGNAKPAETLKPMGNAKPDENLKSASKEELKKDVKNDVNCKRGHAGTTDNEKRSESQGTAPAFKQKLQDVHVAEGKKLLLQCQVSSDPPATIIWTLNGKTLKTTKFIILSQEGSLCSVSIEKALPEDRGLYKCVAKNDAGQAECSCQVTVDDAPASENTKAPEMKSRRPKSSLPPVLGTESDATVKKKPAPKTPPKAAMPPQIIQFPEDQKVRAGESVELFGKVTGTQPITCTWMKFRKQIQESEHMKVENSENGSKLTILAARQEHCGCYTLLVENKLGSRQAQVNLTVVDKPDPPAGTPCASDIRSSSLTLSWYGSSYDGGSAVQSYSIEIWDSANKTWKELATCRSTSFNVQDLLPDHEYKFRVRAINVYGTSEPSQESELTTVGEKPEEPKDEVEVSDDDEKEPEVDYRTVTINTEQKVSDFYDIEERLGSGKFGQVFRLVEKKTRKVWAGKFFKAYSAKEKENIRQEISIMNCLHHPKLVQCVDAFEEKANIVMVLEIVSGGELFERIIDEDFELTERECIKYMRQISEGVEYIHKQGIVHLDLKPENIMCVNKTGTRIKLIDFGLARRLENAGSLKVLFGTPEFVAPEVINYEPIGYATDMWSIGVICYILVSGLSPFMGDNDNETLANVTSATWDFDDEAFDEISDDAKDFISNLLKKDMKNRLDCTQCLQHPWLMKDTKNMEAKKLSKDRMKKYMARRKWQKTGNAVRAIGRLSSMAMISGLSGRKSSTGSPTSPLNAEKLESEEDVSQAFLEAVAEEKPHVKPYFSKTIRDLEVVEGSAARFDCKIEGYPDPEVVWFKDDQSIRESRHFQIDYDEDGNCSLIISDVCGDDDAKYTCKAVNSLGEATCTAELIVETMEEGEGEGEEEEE

Row | SMILES | inhibition (SiHa) | inhibition [1] [%] | inhibition [2] [%] | Activity [3] | Activity [4] | Vd [5] [L/kg] | Activity [6] | AUMCt [7] [mg/L.hr] | Activity (MDA-MB-231 [8]) | inhibition [9] [%] | Activity (HeLa) | inhibition [10] [%] | inhibition [11] [%] | inhibition [12] [%] | inhibition [13] [%] | inhibition [14] [%] | Activity (MDA-MB-231 [15])
1 | COc1cc2nccc(Oc3ccc(NC(=O)C4(C(=O)Nc5ccc(F)cc5)CC4)cc3)c2cc1OC [CABOZANTINIB] | Active |  |  |  |  |  |  |  |  |  |  |  |  |  |  |  | 
2 | Cc1ccc(NC(=O)C2(C(=O)Nc3ccc(Nc4ncc(F)c(-c5cc(F)c6nc(C)n(C(C)C)c6c5)n4)cc3)CC2)cc1 |  | 21 | 8 | Non-Toxic | Non-Toxic | 6 | Non-Toxic | 21 | Active | 62 | Active | 1 | 45 | 36 | 47 | 79 | Active
